The record followed here is ChEMBL document CHEMBL1153620 (Eur J Med Chem, 2009).

For data set [1], the target named is T1, Prostaglandin G/H synthase 1 (Ovis aries, UniProt P05979).
T1 sequence (P05979 whole entry): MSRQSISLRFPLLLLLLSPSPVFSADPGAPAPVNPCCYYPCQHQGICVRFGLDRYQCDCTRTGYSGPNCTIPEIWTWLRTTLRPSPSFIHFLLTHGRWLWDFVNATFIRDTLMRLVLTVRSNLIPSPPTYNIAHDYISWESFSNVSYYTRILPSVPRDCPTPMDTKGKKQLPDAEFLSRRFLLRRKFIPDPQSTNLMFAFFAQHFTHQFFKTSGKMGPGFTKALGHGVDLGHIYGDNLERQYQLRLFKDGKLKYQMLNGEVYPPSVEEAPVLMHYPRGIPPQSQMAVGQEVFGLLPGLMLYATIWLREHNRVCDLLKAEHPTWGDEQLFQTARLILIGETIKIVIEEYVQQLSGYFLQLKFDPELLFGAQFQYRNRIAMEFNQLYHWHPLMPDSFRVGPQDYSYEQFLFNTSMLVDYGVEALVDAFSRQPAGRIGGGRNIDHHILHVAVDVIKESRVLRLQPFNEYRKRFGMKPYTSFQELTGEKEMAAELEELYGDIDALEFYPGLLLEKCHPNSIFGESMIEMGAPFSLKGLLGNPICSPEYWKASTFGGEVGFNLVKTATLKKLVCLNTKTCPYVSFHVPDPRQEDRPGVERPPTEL
In words: Inhibition of ovine COX1 by enzyme-immuno assay.

The subject of data set [2] is Rattus norvegicus. In words: Antiinflammatory activity in rat assessed as inhibition of carrageenan-induced paw edema at 10 mg/kg, po. It is filed as functional. In a few lines:
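Rats, six per group, received the drug suspended in 1% CMC orally 30 min before carrageenan; one group served as control. Carrageenan was given as 0.05 mL of 1% w/v in 0.9% saline under the plantar aponeurosis of the right hind paw.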

The next data set has as its system Mus musculus. Briefly: Analgesic activity in albino mouse inhibition of acetic acid-induced writhing response at 10 mg/kg, po. It is filed as functional. The arrangement: scale not given: the % may be the effect or the level left. For orientation: In writhing tests, fewer writhes than in controls are read as antinociception.
The test system of a further data set is Gastric mucosa. In words: Inhibition of lipid peroxidation assessed as malondialdehyde level per 100 mg of gastric mucosa isolated from albino rat at dose 30 mg/kg, po.
For data set [3], the system named is Rattus norvegicus. In words: Gastrointestinal toxicity in albino rat assessed as ulcerogenic indicates at dose 30 mg/kg, po. The conditions noted are these: in vivo.

Regarding `COc1ccc(-c2nnc(CCC(=O)c3ccc(-c4ccccc4)cc3)o2)cc1OC`, in data set [1], inhibition was half-maximal at 54.1 µM (IC50). Besides, the inhibition in vivo at 10 mg/kg with Rattus norvegicus [2] amounted to 62.5%. The compound also registered an Activity in the data set with Mus musculus of 57.3%. Moreover, the MDA content at 30 mg/kg in the data set with Gastric mucosa came to 4.9 nmol MDA/100 mg tissue.
On to `O=C(CCc1nnc(-c2ccccc2Cl)o1)c1ccc(-c2ccccc2)cc1`, for which the inhibition in vivo at 10 mg/kg in the data set with Rattus norvegicus [2] came out at 46.8%. Moreover, the Activity in the data set with Mus musculus stood at 66.1%. Further, the UI in the data set with Rattus norvegicus [3] was found to be 0.5. The MDA content at 30 mg/kg in the data set on Gastric mucosa was determined as 5.7 nmol MDA/100 mg tissue.
On the same counts, the results for `Cc1ccc(-c2nnc(CCC(=O)c3ccc(-c4ccccc4)cc3)o2)cc1` are 50%, 45.1%, 0.5 and 5.8 nmol MDA/100 mg tissue.
Turning to `O=C(CCc1nnc(-c2ccc(F)cc2)o1)c1ccc(-c2ccccc2)cc1`, the inhibition in vivo at 10 mg/kg with Rattus norvegicus [2] turned out to be 53.1%. In the data set with Mus musculus, this compound registered an Activity of 72.5%. Besides, the UI with Rattus norvegicus [3] was determined as 0.6. In addition, in the data set with Gastric mucosa, the MDA content at 30 mg/kg is 4.6 nmol MDA/100 mg tissue.
In the same order, the values of `O=C(CCc1nnc(Cc2ccccc2)o1)c1ccc(-c2ccccc2)cc1` are 50%, 54.1%, 0.5 and 5.8 nmol MDA/100 mg tissue.
Take `O=C(O)Cc1ccccc1Nc1c(Cl)cccc1Cl` [DICLOFENAC]: the inhibition in vivo at 10 mg/kg in the data set on Rattus norvegicus [2] came to 65.6%. Further, the Activity in the data set on Mus musculus came to 70.3%. The MDA content at 30 mg/kg in the data set on Gastric mucosa turned out to be 8.9 nmol MDA/100 mg tissue.
In data set [1], `COc1ccc(-c2nnc(CCC(=O)c3ccc(-c4ccccc4)cc3)o2)cc1` returned an IC50 of 52.3 µM. The inhibition in vivo at 10 mg/kg in the data set on Rattus norvegicus [2] was found to be 59.4%. The compound further had an Activity in the data set with Mus musculus of 51.3%. Further, the MDA content at 30 mg/kg with Gastric mucosa was determined as 6.1 nmol MDA/100 mg tissue.
Consider `O=C(CCc1nnc(COc2ccccc2)o1)c1ccc(-c2ccccc2)cc1`, for which the inhibition in vivo at 10 mg/kg with Rattus norvegicus [2] was 53.1%. Further, the Activity with Mus musculus was 55.8%. Also, in the data set on Rattus norvegicus [3], the UI is 0.6. Further, the MDA content at 30 mg/kg in the data set on Gastric mucosa was found to be 5.8 nmol MDA/100 mg tissue.
In the same order, the values of `O=C(CCc1nnc(-c2ccccc2)o1)c1ccc(-c2ccccc2)cc1` are 43.7%, 51.3%, 0.4 and 4.3 nmol MDA/100 mg tissue.
Compound `O=C(CCc1nnc(-c2ccc([N+](=O)[O-])cc2)o1)c1ccc(-c2ccccc2)cc1` yielded an IC50 in data set [1] of 42.6 µM. In addition, the inhibition in vivo at 10 mg/kg with Rattus norvegicus [2] is 56.2%. In the data set with Mus musculus, this compound had an Activity of 45.8%. Also, the MDA content at 30 mg/kg in the data set on Gastric mucosa stood at 4.3 nmol MDA/100 mg tissue.
Turning to `CC(=O)Oc1ccccc1-c1nnc(CCC(=O)c2ccc(-c3ccccc3)cc2)o1`, the inhibition in vivo at 10 mg/kg in the data set with Rattus norvegicus [2] was 43.7%. Further, the Activity with Mus musculus is on record as 56.3%. Moreover, in the data set on Rattus norvegicus [3], the UI amounted to 0.7. The MDA content at 30 mg/kg in the data set on Gastric mucosa is 5.8 nmol MDA/100 mg tissue.
For `O=C(O)CCC(=O)c1ccc(-c2ccccc2)cc1` [FENBUFEN], the IC50 in data set [1] came out at 3.9 µM. For the same compound, the inhibition in vivo at 10 mg/kg in the data set with Rattus norvegicus [2] amounted to 56.3%. For the same compound, the Activity in the data set on Mus musculus is listed as 54.1%. The MDA content at 30 mg/kg in the data set on Gastric mucosa is 6.8 nmol MDA/100 mg tissue.
In the same order, the values of `O=C(CCc1nnc(COc2ccc3ccccc3c2)o1)c1ccc(-c2ccccc2)cc1` are 48.4 µM, 59.4%, 68.6% and 5.9 nmol MDA/100 mg tissue.
With `O=C(CCc1nnc(-c2ccc(Cl)cc2)o1)c1ccc(-c2ccccc2)cc1`, in the data set on Rattus norvegicus [2], the inhibition in vivo at 10 mg/kg amounted to 53.1%. The compound also came in with an Activity in the data set with Mus musculus of 61.9%. The UI with Rattus norvegicus [3] was determined as 0.6. Further, in the data set with Gastric mucosa, the MDA content at 30 mg/kg is 5.8 nmol MDA/100 mg tissue.

In general, IC50 refers to the concentration that gives 50% inhibition. One may read the inhibition in vivo as the percentage by which the read-out fell short of the control.
